In the library only some 2.4% were active in any assay of this set; here they are far more common.
HMGR II inh = inhibitors of class II HMG-CoA reductase from Enterococcus faecalis; purified E. faecalis HMGR, NADPH absorbance 340 nm kinetic; inhibition, % at 10 µM; actives 0.41% (n = 190,000);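 active means inhibition above a set limit, the median over all tested compounds plus 3 SD, cut at about 9.5% in these data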;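 further: enzyme runs in reverse so mevalonate oxidation gives rising NADPH absorbance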
b-catenin transl = modulators of beta-catenin nuclear translocation | AID 1665 | actives 0.3% (n = 190,000) | HeLa beta-catenin nuclear translocation, immunofluorescence imaging | nuclear translocation activity, % at 5 µM;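 active means nuclear translocation activity above 50% at 5 µM, with a well cell count of 50 or more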;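 further: per-cell ratio of nuclear to cytoplasmic median beta-catenin stain intensity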
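Read-out: Nuclear/cytoplasmic beta-catenin signal ratio, % activation | Assay system: Human HeLa cell line | Times: 24 h compound exposure at 37°C, 5% CO2 | Signal: Fluorescence imaging of beta-catenin antibody stain plus DAPI | Dosing: 5 µM primary, 0.02–20 µM confirmation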
EP2 modulator = modulators of human EP2 prostaglandin E2 receptor | actives 0.83% (n = 260,000) | induction, % at 25 µM | AID 940 | EP2-expressing cells, cAMP HTRF FRET, PGE2 co-stimulation;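 active means compounds whose cAMP rise, as percent of the full-agonist control response, exceeds 60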;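 further: rat C6 glioma line stably carrying human EP2 under a CMV promoter; the protocol text gives 20 µM as final concentration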
Target sequence (P43116 whole entry, looked up): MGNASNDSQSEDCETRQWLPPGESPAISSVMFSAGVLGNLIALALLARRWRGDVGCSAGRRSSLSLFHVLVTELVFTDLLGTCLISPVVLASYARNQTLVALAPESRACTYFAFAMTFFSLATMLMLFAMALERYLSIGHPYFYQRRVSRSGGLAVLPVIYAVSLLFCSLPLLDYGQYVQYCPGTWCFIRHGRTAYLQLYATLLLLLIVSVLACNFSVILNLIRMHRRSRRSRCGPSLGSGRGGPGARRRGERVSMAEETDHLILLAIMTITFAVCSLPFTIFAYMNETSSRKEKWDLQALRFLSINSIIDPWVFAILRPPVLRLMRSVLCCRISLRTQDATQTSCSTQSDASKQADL
Tb hexokinase = blocks Trypanosoma brucei hexokinase 1 activity. recombinant TbHK1, G6PDH-coupled NADH A340. inhibition, % at 10 µM. actives 0.11% (n = 220,000). AID 1430;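 active means inhibition of 50% or more in the single-dose primary screen; inactive means inhibition below 50%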
PGE2 EP2 inh = EP2 receptor (human) inhibition | P43116 | C6 glioma cells expressing human EP2, cAMP TR-FRET; cells stimulated with saturating PGE2 | inhibition, % at 25 µM | actives 0.52% (n = 260,000) | AID 1422;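 active means percent inhibition above 40 after rounding to a whole number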;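 further: rat C6 glioma host cells with rolipram phosphodiesterase inhibitor present; the protocol text gives 20 µM as final concentration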
MT stabilizer = microtubule stabilizers in HeLa cells; HeLa tubulin immunostaining HCS, 24 h; share of cells brighter than vehicle mean+2SD; % tubulin-high responders, % at 10 µM; actives 0.83% (n = 200,000);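 active means plate Z-score above 3 for both tubulin-high and condensed-nucleus cell shares, with cell loss under 80%, at 10 µM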;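 further: anti alpha tubulin signal scored within the nucleus-defined area of each cell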
Numbers stand for hits; n = inactive; x = no result given.

SMILES	HMGR II inh	b-catenin transl	EP2 modulator	Tb hexokinase	PGE2 EP2 inh	MT stabilizer
O=[N+]([O-])c1sc2ccccc2c1NCc1ccco1	x	x	n	x	n	x
COc1ccc([C@@H]2CN(C(=O)c3c(C)noc3C)C[C@H]2C(=O)O)cc1	x	x	n	x	n	x
COc1cccc(C(O)CN2CCC(O)(c3ccc(F)cc3)CC2)c1 (stereo not given)	x	x	n	x	n	x
O=C(O)c1ccc(-c2ccc(/C=N/Nc3ccc([N+](=O)[O-])cc3)o2)cc1	x	n	n	n	46	x
COc1cc(C2C3=C(CCCC3=O)N(C)C3=C2C(=O)CCC3)cc(Cl)c1OC	x	x	n	x	n	x
CCCCC(=NCCc1c(C)[nH]c2ccccc12)C1=C(O)CC(c2ccccc2)CC1=O (stereo not given)	n	50.5	n	n	n	n
CCOc1ccc(C(=O)c2ccc(OCC)c(N)c2)cc1N	n	n	n	n	n	53.0
CSC1=NC(C(Cl)(Cl)Cl)N=C(c2ccccc2)N1 (stereo not given)	n	75.0	n	n	n	14.6
Cc1cc(C)c2c(=O)n(CC(=O)Nc3ccc(Cl)cc3)sc2n1	x	n	n	n	98	x
CCc1nn(CC(=O)N(C)OC)c(=O)c2cc3occc3n12	x	x	n	x	n	x
COc1ccc(C2NC(=S)NC(C)=C2C(=O)Nc2ccccn2)cc1 (stereo not given)	n	n	n	n	n	9.2
CN(c1ccccc1)S(=O)(=O)c1ccc(NC(=S)NC(=O)C2CC2)cc1	n	n	n	n	n	n
Cc1onc(-c2ccccc2)c1C(=O)NCc1ccco1	n	n	n	n	n	n
CCOC(=O)c1sc2ncnc(N3CCN(C)CC3)c2c1C	n	n	n	n	n	n
CCC(C)(C)NC(=O)Cn1nc(-c2ccc(C)o2)cc(N)c1=O	x	x	n	x	n	x
COc1ccc(/C=C/C(=O)c2ccc(O)cc2O)cc1	x	x	n	x	n	x
O=C(Oc1ccccc1-c1nnco1)c1ccccc1	n	n	n	n	n	n
C[C@H]1[C@H](C)OC(=O)C[C@H](O)C[C@H](O)C[C@H](O)CC[C@H](O)[C@H](O)CC(=O)C[C@H](O)[C@H](C(=O)O)[C@H](O)C[C@H](O[C@H]2O[C@@H](C)[C@H](O)[C@@H](N)[C@@H]2O)C=CC=CC=CC=CCCC=CC=C[C@@](C)(O)[C@H]1O	x	x	n	x	44	x
CC1CCc2c(sc(NC(=O)c3cccs3)c2C(=O)N2CCN(C)CC2)C1 (stereo not given)	x	x	n	x	n	x
COc1ccc2oc(=O)c(-c3nnc(NCc4ccco4)s3)cc2c1	n	n	n	n	n	46.1
O=c1c2ccccc2c2ccccc2c(=O)n1-c1cc2c3ccccc3ccc2c2ccccc12	x	x	n	x	49	x
Nc1c(S(=O)(=O)c2cccs2)c2nc3ccccc3nc2n1/N=C/c1cccc(O)c1	n	n	n	n	41	n
Cc1occc1-c1nnc(SCC(N)=O)o1	n	n	n	n	n	n
COc1ccc([C@H]2CN(Cc3ccccc3)C[C@@H]2NC(=O)c2ccncc2)cc1OC	x	x	n	x	n	x
Cc1cc2cc(C(c3nnnn3C(C)(C)C)N3CCC(C)CC3)c(=O)[nH]c2cc1C (stereo not given)	x	x	n	x	n	x
SMILES	HMGR II inh	b-catenin transl	EP2 modulator	Tb hexokinase	PGE2 EP2 inh	MT stabilizer
CCOc1ccc(N2CC(C(=O)Nc3ccc4ccccc4c3)CC2=O)cc1 (stereo not given)	x	x	n	x	n	x
CCOC(=O)c1sc(Nc2ccc(C)cc2C)nc1C	n	n	64.1	n	n	n
COc1ccc(O)c(C(=O)c2cnc3nc4ccccc4n3c2)c1	n	75.5	n	n	n	28.2
O=C(Nc1ccc(N2CCOCC2)cc1N1CCOCC1)c1ncoc1-c1cccs1	x	x	n	x	n	x
CCOc1ccc(C2c3cc(OC)c(OC)cc3CC(=O)N2c2ccc(OC)cc2)cc1 (stereo not given)	n	n	n	n	n	42.3
Cc1ccc(C)c2[nH]c(=O)c(C(c3nnnn3C3CCCC3)N3CCc4ccccc4C3)cc12 (stereo not given)	x	x	n	x	n	x
COCCCNC(=O)c1c(NC(=O)c2ccccc2C)sc2c1CCCC2	x	x	n	x	45	x
COc1ccc(NC(=O)c2ccc(F)cc2)cc1S(=O)(=O)Nc1cc(C)ccc1Br	n	n	n	n	n	16.3
COc1ccc(/C=C/C(=O)c2cc(O)ccc2O)cc1	x	x	n	x	49.8	x
Cc1cccc2cc(C(c3nnnn3Cc3ccccc3)N3c4ccccc4CC3C)c(=O)[nH]c12 (stereo not given)	x	x	n	x	n	x
CCOc1ccc(NC(=S)NNc2ccnc3cc(Cl)ccc23)cc1	n	n	n	n	n	n
